{"source": "ChEMBL document CHEMBL2311303", "about": "“Synthesis and anticancer activity of a novel series of 9-O-substituted berberine derivatives: a lipophilic substitute role” (Bioorg Med Chem Lett, 2013)", "key": {"[1]": {"experiment": "Cytotoxicity against mouse BNL-CL2 cells at 10 uM after 48 hrs by MTT assay", "type": "functional"}, "[2]": {"test_system": "HT-29", "experiment": "Cytotoxicity against human HT-29 cells after 48 hrs by MTT assay", "type": "functional, cell-based", "details": "HT-29, 48 h"}, "[3]": {"test_system": "HT-29", "experiment": "Cytotoxicity against human HT-29 cells after 24 hrs by MTT assay", "type": "functional, cell-based", "details": "HT-29, 24 h"}, "[4]": {"test_system": "HepG2", "experiment": "Cytotoxicity against human HepG2 cells after 24 hrs by MTT assay", "type": "functional, cell-based", "details": "HepG2, 24 h"}, "[5]": {"test_system": "HepG2", "experiment": "Cytotoxicity against human HepG2 cells after 48 hrs by MTT assay", "type": "functional, cell-based", "details": "HepG2, 48 h"}, "[6]": {"test_system": "HepG2", "experiment": "Induction of apoptosis in human HepG2 cells assessed as early apoptotic cells at 0.25 uM after 24 hrs using annexin-V/FITC/propidium iodide staining by flow cytometry analysis (reference value: 2.05%)", "type": "functional", "how_it_was_run": "(§1)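 HepG2 cells exposed for 24 h to 0.25, 0.5 or 1.0 µM, with vehicle alone as control. Cells then double-stained with annexin V-FITC/PI and analysed by flow cytometry. Quadrant read-out: annexin V-positive/PI-negative cells counted as early apoptotic.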"}, "[7]": {"test_system": "HepG2", "experiment": "Induction of apoptosis in human HepG2 cells assessed as viable cells at 0.25 uM after 24 hrs using annexin-V/FITC/propidium iodide staining by flow cytometry analysis (reference value: 94.29%)", "type": "functional", "details": "HepG2, 24 h, read-out: Activity", "how_it_was_run": "as §1"}, "[8]": {"test_system": "HepG2", "experiment": "Induction of apoptosis in human HepG2 cells assessed as necrotic cells at 0.25 uM after 24 hrs using annexin-V/FITC/propidium iodide staining by flow cytometry analysis (reference value: 0.51%)", "type": "functional", "how_it_was_run": "as §1"}, "[9]": {"test_system": "HepG2", "experiment": "Induction of apoptosis in human HepG2 cells assessed as morphological changes at 20 uM after 24 hrs using Hoechst 33258 staining by fluorescence microscopic analysis", "type": "functional, cell-based", "how_it_was_run": "(§2)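 HepG2 cells left untreated or exposed for 24 h, at 20 µM or at 0.5 or 1.0 µM depending on compound. Cells then stained with Hoechst 33258 and nuclear morphology examined by fluorescence microscopy at ×400.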"}, "[10]": {"test_system": "HepG2", "experiment": "Induction of apoptosis in human HepG2 cells assessed as late apoptotic cells at 1 uM after 24 hrs using annexin-V/FITC/propidium iodide staining by flow cytometry analysis (reference value: 3.16%)", "type": "functional", "how_it_was_run": "as §1"}, "[11]": {"test_system": "HepG2", "experiment": "Induction of apoptosis in human HepG2 cells assessed as early apoptotic cells at 1 uM after 24 hrs using annexin-V/FITC/propidium iodide staining by flow cytometry analysis (reference value: 2.05%)", "type": "functional", "how_it_was_run": "as §1"}, "[12]": {"test_system": "HepG2", "experiment": "Induction of apoptosis in human HepG2 cells assessed as viable cells at 1 uM after 24 hrs using annexin-V/FITC/propidium iodide staining by flow cytometry analysis (reference value: 94.29%)", "type": "functional", "details": "HepG2, 24 h, read-out: Activity", "how_it_was_run": "as §1"}, "[13]": {"test_system": "HepG2", "experiment": "Induction of apoptosis in human HepG2 cells assessed as necrotic cells at 1 uM after 24 hrs using annexin-V/FITC/propidium iodide staining by flow cytometry analysis (reference value: 0.51%)", "type": "functional", "how_it_was_run": "as §1"}, "[14]": {"test_system": "HepG2", "experiment": "Induction of apoptosis in human HepG2 cells assessed as late apoptotic cells at 0.5 uM after 24 hrs using annexin-V/FITC/propidium iodide staining by flow cytometry analysis (reference value: 3.16%)", "type": "functional", "how_it_was_run": "as §1"}, "[15]": {"test_system": "HepG2", "experiment": "Induction of apoptosis in human HepG2 cells assessed as early apoptotic cells at 0.5 uM after 24 hrs using annexin-V/FITC/propidium iodide staining by flow cytometry analysis (reference value: 2.05%)", "type": "functional", "how_it_was_run": "as §1"}, "[16]": {"test_system": "HepG2", "experiment": "Induction of apoptosis in human HepG2 cells assessed as viable cells at 0.5 uM after 24 hrs using annexin-V/FITC/propidium iodide staining by flow cytometry analysis (reference value: 94.29%)", "type": "functional", "details": "HepG2, 24 h, read-out: Activity", "how_it_was_run": "as §1"}, "[17]": {"test_system": "HepG2", "experiment": "Induction of apoptosis in human HepG2 cells assessed as necrotic cells at 0.5 uM after 24 hrs using annexin-V/FITC/propidium iodide staining by flow cytometry analysis (reference value: 0.51%)", "type": "functional", "how_it_was_run": "as §1"}, "[18]": {"test_system": "HepG2", "experiment": "Induction of apoptosis in human HepG2 cells assessed as late apoptotic cells at 0.25 uM after 24 hrs using annexin-V/FITC/propidium iodide staining by flow cytometry analysis (reference value: 3.16%)", "type": "functional", "how_it_was_run": "as §1"}, "[19]": {"test_system": "HepG2", "experiment": "Induction of apoptosis in human HepG2 cells assessed as morphological changes at 0.5 to 1 uM after 24 hrs using Hoechst 33258 staining by fluorescence microscopic analysis", "type": "functional, cell-based", "how_it_was_run": "as §2"}, "[20]": {"test_system": "HepG2", "experiment": "Ratio of berberine IC50 to compound IC50 for human HepG2 cells", "type": "functional"}, "[21]": {"test_system": "HepG2", "experiment": "Cytotoxicity against human HepG2 cells after 24 to 72 hrs by MTT assay", "type": "functional, cell-based", "how_it_was_run": "(§3)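 HepG2 cells exposed to a range of concentrations for 24, 48 and 72 h. Viability then read by MTT. Data are means ± SD of at least three replicates from three independent experiments.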"}, "[22]": {"test_system": "HepG2", "experiment": "Cytotoxicity against human HepG2 cells by MTT assay", "type": "functional, cell-based", "details": "TDE = time-dependent effect", "how_it_was_run": "as §3"}}, "note": "Activity calls are given as the source filed them. No cut-off for these calls is given here.", "data": [{"compound": "CCCCCCCCCCCCOc1c(OC)ccc2cc3[n+](cc12)CCc1cc2c(cc1-3)OCO2.[Br-]", "values": [{"measurement": "Activity", "setting": "[1]", "value": "<20", "unit": "%"}, {"measurement": "IC50", "setting": "[2]", "value": 280, "unit": "nM"}, {"measurement": "IC50", "setting": "[3]", "value": 930, "unit": "nM"}, {"measurement": "IC50", "setting": "[4]", "value": 260, "unit": "nM"}, {"measurement": "IC50", "setting": "[5]", "value": 100, "unit": "nM"}]}, {"compound": "COc1ccc2cc3[n+](cc2c1OC)CCc1cc2c(cc1-3)OCO2.[Cl-]", "note": "[BERBERINE CHLORIDE]", "values": [{"measurement": "Activity", "setting": "[6]", "value": 2.99, "unit": "%"}, {"measurement": "viability at 0.25 µM", "setting": "[7]", "value": 89.8, "unit": "%"}, {"measurement": "Activity", "setting": "[8]", "value": 0.84, "unit": "%"}, {"measurement": "Activity", "setting": "[9]", "value": "Active"}, {"measurement": "IC50", "setting": "[2]", "value": 8450, "unit": "nM"}, {"measurement": "IC50", "setting": "[3]", "value": "> 20000", "unit": "nM"}, {"measurement": "IC50", "setting": "[4]", "value": 11200, "unit": "nM"}, {"measurement": "IC50", "setting": "[5]", "value": 8320, "unit": "nM"}, {"measurement": "Activity", "setting": "[10]", "value": 5.51, "unit": "%"}, {"measurement": "Activity", "setting": "[11]", "value": 3.77, "unit": "%"}, {"measurement": "viability at 1 µM", "setting": "[12]", "value": 88.8, "unit": "%"}, {"measurement": "Activity", "setting": "[13]", "value": 1.88, "unit": "%"}, {"measurement": "Activity", "setting": "[14]", "value": 4.49, "unit": "%"}, {"measurement": "Activity", "setting": "[15]", "value": 4.39, "unit": "%"}, {"measurement": "viability at 0.5 µM", "setting": "[16]", "value": 90, "unit": "%"}, {"measurement": "Activity", "setting": "[17]", "value": 1.17, "unit": "%"}, {"measurement": "Activity", "setting": "[18]", "value": 6.4, "unit": "%"}]}, {"compound": "COc1ccc2cc3[n+](cc2c1OC/C=C(\\C)CC/C=C(\\C)CCC=C(C)C)CCc1cc2c(cc1-3)OCO2.[Br-]", "values": [{"measurement": "Activity", "setting": "[6]", "value": 1.66, "unit": "%"}, {"measurement": "viability at 0.25 µM", "setting": "[7]", "value": 91.4, "unit": "%"}, {"measurement": "Activity", "setting": "[8]", "value": 3.73, "unit": "%"}, {"measurement": "Activity", "setting": "[19]", "value": "Active"}, {"measurement": "Ratio IC50", "setting": "[20]", "value": 104}, {"measurement": "Activity", "setting": "[1]", "value": "<20", "unit": "%"}, {"measurement": "Activity", "setting": "[21]", "value": "Dose-dependent effect"}, {"measurement": "IC50", "setting": "[2]", "value": 270, "unit": "nM"}, {"measurement": "Activity", "setting": "[22]", "value": "tde"}, {"measurement": "IC50", "setting": "[3]", "value": 1820, "unit": "nM"}, {"measurement": "IC50", "setting": "[4]", "value": 210, "unit": "nM"}, {"measurement": "IC50", "setting": "[5]", "value": 80, "unit": "nM"}, {"measurement": "Activity", "setting": "[10]", "value": 11.28, "unit": "%"}, {"measurement": "Activity", "setting": "[11]", "value": 2.39, "unit": "%"}, {"measurement": "viability at 1 µM", "setting": "[12]", "value": 69.2, "unit": "%"}, {"measurement": "Activity", "setting": "[13]", "value": 17.08, "unit": "%"}, {"measurement": "Activity", "setting": "[14]", "value": 17.4, "unit": "%"}, {"measurement": "Activity", "setting": "[15]", "value": 8.71, "unit": "%"}, {"measurement": "viability at 0.5 µM", "setting": "[16]", "value": 71.4, "unit": "%"}, {"measurement": "Activity", "setting": "[17]", "value": 2.48, "unit": "%"}, {"measurement": "Activity", "setting": "[18]", "value": 3.2, "unit": "%"}]}, {"compound": "CCCCCCCCOc1c(OC)ccc2cc3[n+](cc12)CCc1cc2c(cc1-3)OCO2", "values": [{"measurement": "IC50", "setting": "[2]", "value": 80, "unit": "nM"}, {"measurement": "IC50", "setting": "[3]", "value": 480, "unit": "nM"}, {"measurement": "IC50", "setting": "[4]", "value": 190, "unit": "nM"}, {"measurement": "IC50", "setting": "[5]", "value": 100, "unit": "nM"}]}, {"compound": "COc1ccc2cc3[n+](cc2c1OCC=C(C)C)CCc1cc2c(cc1-3)OCO2", "values": [{"measurement": "IC50", "setting": "[2]", "value": 1750, "unit": "nM"}, {"measurement": "IC50", "setting": "[3]", "value": 10800, "unit": "nM"}, {"measurement": "IC50", "setting": "[4]", "value": 4670, "unit": "nM"}, {"measurement": "IC50", "setting": "[5]", "value": 3170, "unit": "nM"}]}, {"compound": "CCCCOc1c(OC)ccc2cc3[n+](cc12)CCc1cc2c(cc1-3)OCO2", "values": [{"measurement": "IC50", "setting": "[2]", "value": 870, "unit": "nM"}, {"measurement": "IC50", "setting": "[3]", "value": 4410, "unit": "nM"}, {"measurement": "IC50", "setting": "[4]", "value": 1810, "unit": "nM"}, {"measurement": "IC50", "setting": "[5]", "value": 970, "unit": "nM"}]}, {"compound": "COc1ccc2cc3[n+](cc2c1OC/C=C(\\C)CCC=C(C)C)CCc1cc2c(cc1-3)OCO2", "values": [{"measurement": "IC50", "setting": "[2]", "value": 140, "unit": "nM"}, {"measurement": "IC50", "setting": "[3]", "value": 1210, "unit": "nM"}, {"measurement": "IC50", "setting": "[4]", "value": 210, "unit": "nM"}, {"measurement": "IC50", "setting": "[5]", "value": 170, "unit": "nM"}]}, {"compound": "COc1ccc2cc3[n+](cc2c1O)CCc1cc2c(cc1-3)OCO2", "note": "[BERBERRUBINE CHLORIDE]", "values": [{"measurement": "IC50", "setting": "[2]", "value": "> 50000", "unit": "nM"}, {"measurement": "IC50", "setting": "[3]", "value": "> 50000", "unit": "nM"}, {"measurement": "IC50", "setting": "[4]", "value": "> 50000", "unit": "nM"}, {"measurement": "IC50", "setting": "[5]", "value": "> 50000", "unit": "nM"}]}]}
